ADAM17 inh – inhibitors of human ADAM17; inhibition, % at 6.95 µM; recombinant ADAM17, EDANS/DABCYL FRET peptide cleavage; AID 720648; P78536; 370,000 compounds, 0.83% hits;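 active means inhibition above the mean of compounds lying between control limits plus 3 SD, set per campaign, cut at about 8.5% in these data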
KLK7 zymogen act – activators of human kallikrein-7 zymogen; 370,000 compounds, 0.9% hits; P49862; activation, % at 7 µM; purified proKLK7, EDANS-DABCYL substrate fluorescence; 100% is mature enzyme control, 0% vehicle;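 active means activation above the mean of all tested compounds plus 3 SD, computed per campaign excluding outliers beyond control limits, cut at about 13% in these data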
JMJD2C inh – blocks human GASC-1 demethylase activity; GST-JMJD2C(1-420) H3K9me3 demethylation, DELFIA europium; inhibition, % at 2.35 µM; AID 2099; Q9H3R0; 330,000 compounds, 0.069% hits;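 active means more than half of a compound's replicate wells show inhibition beyond 50%, single wells judged on their own value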;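 further: signal counts dimethyl H3K9 product captured on neutravidin plate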
ADAM10 inh – inhibitors of human ADAM10; 370,000 compounds, 0.62% hits; inhibition, % at 7 µM; O14672; recombinant ADAM10, EDANS/DABCYL FRET peptide cleavage, 3 h;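 active means inhibition above a per-campaign cutoff equal to the mean of compounds falling between control-based bounds plus 3 SD, cut at about 20% in these data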
NR2E3 ag-1 – activates human NR2E3 receptor. Q9Y5X4. CHO-S Gal4-NCOR/VP16-NR2E3 two-hybrid, luciferase. inhibition of corepressor binding, % at 3.98 µM. 360,000 compounds, 0.35% hits. AID 602229;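 active means inhibition above the mean of all tested compounds plus 3 SD, cut at about 70% in these data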;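 further: higher means lower luciferase signal from less NR2E3 corepressor binding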
Target sequence (Q9Y5X4 whole entry, looked up, the tested form may be a part): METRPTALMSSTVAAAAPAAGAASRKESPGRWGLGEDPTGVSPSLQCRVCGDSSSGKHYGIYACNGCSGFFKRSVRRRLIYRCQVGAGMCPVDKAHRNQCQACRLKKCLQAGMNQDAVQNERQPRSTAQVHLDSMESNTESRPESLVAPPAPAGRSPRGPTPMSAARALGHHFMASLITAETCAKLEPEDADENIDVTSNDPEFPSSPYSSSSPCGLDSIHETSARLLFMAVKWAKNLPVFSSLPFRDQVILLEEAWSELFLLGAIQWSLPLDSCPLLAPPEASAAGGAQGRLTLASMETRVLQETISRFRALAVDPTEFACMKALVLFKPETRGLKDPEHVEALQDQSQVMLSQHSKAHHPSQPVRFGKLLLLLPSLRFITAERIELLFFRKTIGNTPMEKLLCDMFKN
NR2E3 ag-2 – activates human photoreceptor nuclear receptor NR2E3 | GST-NR2E3/biotin-RetCOR TR-FRET, 1536-well | inhibition of corepressor binding, % at 4.78 µM | 320,000 compounds, 0.12% hits;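 active means percent inhibition above the cutoff of mean plus 3 SD of all tested compounds, set per screening campaign, cut at about 20% in these data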
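Material – GST-tagged NR2E3 plus biotinylated RetCOR corepressor · Quantity – NR2E3 fusion 1.35 nM · Times – 5 h incubation at 4 °C · Medium – pH 7.5 Tris-based buffer · Technique – TR-FRET, Eu(K)-anti-GST donor, streptavidin-D2 acceptor, ex 340, em 617/671 nm · Benchmarks – high control biotin, low control 0.6% DMSO · Format – 1536-well plates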
KLK7 act conf – confirmation of human kallikrein-7 zymogen activators; shares compounds with KLK7 zymogen act; purified proKLK7, EDANS-DABCYL substrate fluorescence; scaled: vehicle 0, mature enzyme 100; activation, % at 7 µM; 3,200 compounds, 68% hits;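 active means activation, as change over the incubation, above the mean of all tested compounds plus 3 SD, cut at about 13% in these data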
EDANS interfere – fluorescence interference counter-screen for KLK7 activators; shares compounds with KLK7 zymogen act; AID 686952; 3,200 compounds, 80% hits; activation, % at 7 µM; EDANS-DABCYL substrate fluorescence interference, no enzyme, 4 h; solvent 0%, active enzyme control 100%;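 active means activation above the all-compound mean plus 3 SD, ignoring values outside control-based bounds, cut at about 4.8% in these data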;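 further: value is the 4 h activation minus the activation read at time zero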
EDANS interf – EDANS fluorescence interference in dose response, no enzyme; EDANS-DABCYL peptide fluorescence interference; EC50, µM; shares compounds with KLK7 zymogen act; AID 720493; 250 compounds, 20% hits;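 active means compounds that raise the fluorescence signal in this interference counterscreen, with EC50 at or below 10 µM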;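 further: intact quenched peptide substrate alone read at 355 nm excitation and 520 nm emission; signal is fluorescence gain from T0 to T4 after four hours at room temperature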
Of the large screens only hits and unclear results are named; the others gave an inactive call (follow-up assays come after a bar, where shown). Shown are actives, neighbours in structure and some others; about 2.5% of the full set was active somewhere.

Fc1ccc(-c2nc3cnccn3c2NC2CCCC2)cc1	KLK7 zymogen act 57.9 | KLK7 act conf 63.1 | EDANS interfere inactive | EDANS interf inactive
O=C(NN1CCOCC1)c1cc(-c2cccs2)nc2ccccc12	KLK7 zymogen act 37 | KLK7 act conf 33 | EDANS interfere 36
CCOC(=O)c1sc(=S)n(C)c1NC(=O)c1ccccc1Cl	none
Cc1cc(C(=O)Nc2cc(S(C)(=O)=O)ccc2Cl)c(C)o1	none (no result: NR2E3 ag-2)
Cc1ccc(S(=O)(=O)N2CCN(C(=O)COC(=O)COc3ccc(Br)cc3)CC2)c(C)c1	none (no result: JMJD2C inh, NR2E3 ag-2)
O=C(Nc1ccccc1Cc1ccccc1)c1oc2ccccc2c1COc1ccccc1	none
COc1ccc(-c2cc(=O)oc3c(C)c(O)c(CN(C)C)cc23)cc1	KLK7 zymogen act 13.8 | KLK7 act conf inactive | EDANS interfere inactive
COC(=O)c1cc(-c2ccc(C(C)=O)cc2)c(=O)n2c1CCC2	KLK7 zymogen act 39 (no result: JMJD2C inh, NR2E3 ag-1, NR2E3 ag-2) | KLK7 act conf 72 | EDANS interfere 71
O=C(/C=C/c1ccccc1)N1CCN(c2c(Cl)cccc2[N+](=O)[O-])CC1	none
CCOC(=O)[C@]12CCCC=C1N(Cc1ccc(Cl)cc1Cl)C(=O)[C@H](CC(=O)NCc1ccccc1)C2	none (no result: JMJD2C inh, NR2E3 ag-2)
CCc1ccc(-c2cc(C(=O)NN3CCOCC3)c3ccccc3n2)s1	KLK7 zymogen act 49 | KLK7 act conf 79 | EDANS interfere 68
COc1ccc2nc(NC(=O)c3cccs3)sc2c1	KLK7 zymogen act 25 | KLK7 act conf inactive | EDANS interfere inactive
CCOC(=O)c1[nH]c2ccc(OC)cc2c1NC(=O)CCN1CCSCC1	KLK7 zymogen act 17 | KLK7 act conf inactive | EDANS interfere 10
CCc1cc(=O)oc2cc(OC(=O)CN3C(=O)NC4(CCCC4)C3=O)ccc12	KLK7 zymogen act 97 | KLK7 act conf 60 | EDANS interfere 68
CC1(C)CCCC(C)(C)N1CC(O)COCCOc1ccc(Br)cc1 (stereo not drawn)	none
CN(C)S(=O)(=O)c1ccc(NC(=O)CSc2nc3ccccc3n2-c2ccccc2)cc1	none
CCn1cc(C2C(C(=O)Nc3ccc(Br)cn3)=C(C)NC3=C2C(=O)CCC3)c(C)n1 (stereo not drawn)	KLK7 zymogen act 16 | KLK7 act conf 17 | EDANS interfere 17
COc1ccccc1C(=O)N(Cc1ccccn1)CC1CCCO1 (stereo not drawn)	none (no result: JMJD2C inh, NR2E3 ag-1, NR2E3 ag-2)
CC1CCN(Cc2cc(=O)oc3cc(O)c(Cl)cc23)CC1	KLK7 zymogen act 48 | KLK7 act conf 70 | EDANS interfere 71
CC(C)CN1CCN(CCCOC(=O)Nc2cccc3ccccc23)CC1C (stereo not drawn)	none (no result: JMJD2C inh, NR2E3 ag-2)
CCN(CC)C(=O)CC[C@@H]1CC[C@]2(CCCN(C(=O)C(C)(C)C)C2)O1	none (no result: JMJD2C inh, NR2E3 ag-1, NR2E3 ag-2)
Cc1ccn2c(NC3CCCCC3)c(-c3ccc(SC4CCCCC4)cc3)nc2c1	none (no result: JMJD2C inh, NR2E3 ag-2)
CC(=O)N(c1ccc2oc(=O)sc2c1)S(=O)(=O)c1cccs1	none
COc1ccccc1-n1c(N)c(C(=O)NCC2CCCO2)c2nc3ccccc3nc21 (stereo not drawn)	KLK7 zymogen act 14 | KLK7 act conf inactive | EDANS interfere inactive
Clc1ccc(C2=NNC(=NCc3ccc4c(c3)OCO4)SC2)cc1	ADAM17 inh 12
Cc1cccn2c(=O)c3cc(C(=O)NC4CCS(=O)(=O)C4)sc3nc12 (stereo not drawn)	KLK7 zymogen act 21.7 | KLK7 act conf 52.7 | EDANS interfere 42.6 | EDANS interf inactive
O=C(Nc1cccc(S(=O)(=O)N2CCOCC2)c1)c1ccco1	none
CC(=O)c1cccc(S(=O)(=O)N2CCC(c3nc4ccccc4[nH]3)CC2)c1	none

Bioassay records from PubChem.
